{"data": "Published values from different studies", "EGFR A750P/del747-749": "Epidermal growth factor receptor (EGFR, Homo sapiens, UniProt P00533, A750P/del747-749)", "EGFR T790M": "Epidermal growth factor receptor (EGFR, Homo sapiens, UniProt P00533, T790M)", "EGFR L861Q": "Epidermal growth factor receptor (EGFR, Homo sapiens, UniProt P00533, L861Q)", "EGFR G719S": "Epidermal growth factor receptor (EGFR, Homo sapiens, UniProt P00533, G719S)", "EGFR L858R": "Epidermal growth factor receptor (EGFR, Homo sapiens, UniProt P00533, L858R)", "EGFR del752-759": "Epidermal growth factor receptor (EGFR, Homo sapiens, UniProt P00533, del752-759)", "EGFR del747-752/P753S": "Epidermal growth factor receptor (EGFR, Homo sapiens, UniProt P00533, del747-752/P753S)", "EGFR L858R/T790M": "Epidermal growth factor receptor (EGFR, Homo sapiens, UniProt P00533, L858R/T790M)", "EGFR del747-750/T751S": "Epidermal growth factor receptor (EGFR, Homo sapiens, UniProt P00533, del747-750/T751S)", "EGFR G719C": "Epidermal growth factor receptor (EGFR, Homo sapiens, UniProt P00533, G719C)", "note": "Each line is one published result; the experiments were not run side by side."}
{"Compound": "COc1ccnn2ncc(-c3ccnc(N(C)C)n3)c12", "target": "Epidermal growth factor receptor (EGFR, Homo sapiens, UniProt P00533)", "test": "binding", "conditions": "1 µM", "remaining binding": "79%"}
{"Compound": "O=C(Nc1c[nH]nc1C(=O)NC1CCNCC1)c1cc(F)cc(F)c1", "target": "EGFR A750P/del747-749", "test": "binding, competition with immobilised ligand", "conditions": "1 µM", "remaining binding": "80%"}
{"Compound": "CO[C@@H](C)c1c(Nc2ccc([C@H](N(C)C(=O)C3CCS(=O)(=O)CC3)C(F)(F)F)cc2)cnc2cc(Cl)nn12", "target": "EGFR T790M", "test": "cell-free assay, competition with immobilised ligand", "conditions": "1 µM", "remaining binding": "90%"}
{"Compound": "COc1cnc(Nc2cccc(S(N)(=O)=O)c2)nc1N1CCN(c2ccccc2)CC1", "target": "EGFR T790M", "test": "binding, competition with immobilised ligand", "conditions": "1 µM", "remaining binding": "72%"}
{"Compound": "CC1CCCN1c1nccc(-c2cnn3ncccc23)n1 (stereo not shown)", "target": "EGFR L861Q", "test": "binding", "conditions": "1 µM", "remaining binding": "100%"}
{"Compound": "CCC(=O)N[C@H]1CC[C@@H](C(=O)N(C)c2ccc(-c3nc4ccccc4o3)cc2)C1", "target": "Epidermal growth factor receptor (EGFR, Homo sapiens, UniProt P00533, del746-750)", "test": "cell-free assay, competition with immobilised ligand", "conditions": "1 µM", "remaining binding": "78%"}
{"Compound": "COc1ncc2cc3ccccc3nc2c1C#N", "target": "EGFR L861Q", "test": "cell-free assay, competition with immobilised ligand", "conditions": "5 µM", "remaining binding": "100%"}
{"Compound": "CCN1CCN(Cc2ccc(C(=O)Nc3ccc(C)c(Oc4ccc5c(c4)CC(=O)N5)c3)cc2C(F)(F)F)CC1", "target": "EGFR A750P/del747-749", "test": "binding, competition with immobilised ligand", "conditions": "1 µM", "remaining binding": "100%"}
{"Compound": "C[C@@H]1CCN(c2nccc(-c3cnn4ncccc34)n2)C1", "target": "EGFR G719S", "test": "binding", "conditions": "1 µM", "remaining binding": "74%"}
{"Compound": "O=C(c1ccc(Nc2ncc(Cl)c(-c3cc4ccccc4s3)n2)cc1)N1CCC(N2CCCC2)CC1", "target": "EGFR T790M", "test": "binding, competition with immobilised ligand", "conditions": "1 µM", "remaining binding": "58%"}
{"Compound": "O=C(NC[C@@H]1[C@H]2CN(C(=O)OCc3cc(C(F)(F)F)cc(C(F)(F)F)c3)C[C@@H]12)c1ccc2[nH]nnc2c1", "target": "EGFR L858R", "test": "cell-free assay, competition with immobilised ligand", "conditions": "1 µM", "remaining binding": "100%"}
{"Compound": "O=C(NCCCN1CCOCC1)c1ccc(Nc2ncc(Cl)c(-c3ccc(Cl)s3)n2)cc1", "target": "EGFR del752-759", "test": "binding, competition with immobilised ligand", "conditions": "1 µM", "remaining binding": "92%"}
{"Compound": "Cn1nc(C(F)(F)F)cc1-c1cnc(N2CCc3cc(S(=O)(=O)Nc4c(F)cc(Cl)cc4F)cc(N4CCCC4=O)c32)nc1", "target": "EGFR del747-752/P753S", "test": "cell-free assay, competition with immobilised ligand", "conditions": "1 µM", "remaining binding": "100%"}
{"Compound": "CN(C)c1ncc(F)c(-c2cnn3ncccc23)n1", "target": "EGFR L858R/T790M", "test": "binding", "conditions": "1 µM", "remaining binding": "74%"}
{"Compound": "CCOCCn1cc(C(=O)Nc2ccc(-n3nc(-c4cccnc4)cc3C(F)(F)F)cn2)ccc1=O", "target": "EGFR del747-750/T751S", "test": "cell-free assay, competition with immobilised ligand", "conditions": "1 µM", "remaining binding": "100%"}
{"Compound": "CNC(=O)[C@@H]1CC[C@@H](n2c(-c3ccc4cnccc4c3)nc3ccc(C(=O)NCc4cccc(C(N)=O)c4)cc32)C1", "target": "EGFR G719C", "test": "binding, competition with immobilised ligand", "conditions": "1 µM", "remaining binding": "100%"}
{"Compound": "c1cncc(-c2cccc(Nc3nccc(NC4CCCCC4)n3)c2)c1", "target": "EGFR G719S", "test": "binding, competition with immobilised ligand", "conditions": "10 µM", "remaining binding": "68%"}
{"Compound": "C[C@@H]1CN(c2cc(-c3n[nH]c4ccc(OC5(C)CC5)cc34)ncn2)C[C@H](C)O1", "target": "EGFR G719S", "test": "cell-free assay, competition with immobilised ligand", "conditions": "0.1 µM", "remaining binding": "59%"}
{"Compound": "Cc1cnn2ncc(-c3ccnc(N(C)C)n3)c2c1", "target": "EGFR del752-759", "test": "binding", "conditions": "1 µM", "remaining binding": "100%"}
{"Compound": "COc1cnc(Nc2cccc(S(N)(=O)=O)c2)nc1N1CCN(c2ccccc2)C(=O)C1", "target": "EGFR L861Q", "test": "binding, competition with immobilised ligand", "conditions": "1 µM", "remaining binding": "100%"}
{"Compound": "O=C(c1ccc(Nc2ncc(Cl)c(-c3ccc(Cl)s3)n2)cc1)N1CCC(N2CCCC2)CC1", "target": "EGFR L858R", "test": "binding, competition with immobilised ligand", "conditions": "1 µM", "remaining binding": "72%"}
{"Compound": "O=C(NCC1CCOCC1)c1n[nH]cc1NC(=O)c1c(F)cccc1F", "target": "EGFR del747-752/P753S", "test": "binding, competition with immobilised ligand", "conditions": "1 µM", "remaining binding": "100%"}
{"Compound": "O=C(NCCCN1CCOCC1)c1ccc(Nc2nccc(-c3cc4ccccc4s3)n2)cc1", "target": "EGFR L858R/T790M", "test": "binding, competition with immobilised ligand", "conditions": "1 µM", "remaining binding": "75%"}
{"Compound": "O=C(N1CCS(=O)(=O)CC1)N1C[C@H](c2ccc(OC(F)(F)F)cc2)C[C@H](c2nc(C3CC3)no2)C1", "target": "EGFR L858R", "test": "cell-free assay, competition with immobilised ligand", "conditions": "1 µM", "remaining binding": "100%"}
{"Compound": "CN1CCN(c2ccc(Nc3nccc(-c4cccc([N+](=O)[O-])c4)n3)cc2C(F)(F)F)CC1", "target": "EGFR G719C", "test": "binding", "conditions": "10 µM", "remaining binding": "69%"}
{"Compound": "Cc1nc(N2CC[C@@H](O)C2)ncc1-c1cc(C(F)(F)F)cc2[nH]ncc12", "target": "EGFR del752-759", "test": "cell-free assay, competition with immobilised ligand", "conditions": "1 µM", "remaining binding": "99%"}
{"Compound": "N[C@@H]1CCN(c2nccc(-c3cnn4ncccc34)n2)C1", "target": "EGFR L858R/T790M", "test": "binding", "conditions": "1 µM", "remaining binding": "100%"}
{"Compound": "O=C(c1ccc(Nc2nccc(-c3cc4ccccc4s3)n2)cc1)N1CCC(N2CCCC2)CC1", "target": "EGFR T790M", "test": "binding, competition with immobilised ligand", "conditions": "1 µM", "remaining binding": "67%"}
{"Compound": "Nc1ncc2c(n1)-c1c([nH]c3ccc(C#CC4CC4)cc13)CCCC2", "target": "EGFR T790M", "test": "binding, competition with immobilised ligand", "conditions": "1 µM", "remaining binding": "86%"}
{"Compound": "CN(CCCC(F)(F)F)c1nccc(-c2cnn3ncccc23)n1", "target": "EGFR L858R", "test": "binding", "conditions": "1 µM", "remaining binding": "85%"}
{"Compound": "Cc1cnc(Nc2ccc(C(=O)N3CCC(N4CCCC4)CC3)cc2)nc1-c1cc2ccccc2s1", "target": "EGFR del747-750/T751S", "test": "binding, competition with immobilised ligand", "conditions": "1 µM", "remaining binding": "97%"}
